Results on one compound are retold here after publication PMC11892073 (Journal of Enzyme Inhibition and Medicinal Chemistry, 2025).

In this assay the test system is DU-145 prostate cancer cells. The assay is described as follows: In vitro antiproliferation assay. Type of assay: cell-based. The note with it: Homo sapiens, DU-145, 72 h, read-out: DU-145 (IC50, nM). The method in brief:
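DU-145 cells (ATCC) grown in medium with 10% (v/v) FBS, 50 units/ml penicillin and 50 µg/ml streptomycin at 37 °C, 5% CO2. Seeded at 5 × 10^4 cells/well, left overnight, then exposed to varying test compound concentrations for 72 h at 37 °C. A 5 mg/mL MTT solution was added for 4 h. Supernatant was removed by centrifugation and crystals dissolved in DMSO. A570 was read. IC50 came from nonlinear regression; mean ± SD, n = 3.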

`CC[C@@H]1C(=O)N(C)c2cnc(Nc3ccc(C(=O)N[C@H]4CC[C@H](N5CCN(CC6CC6)CC5)CC4)cc3OC)nc2N1C(C)C` [BI-6727, volasertib]: the half-maximal inhibitory concentration (IC50) is 4.03 ± 0.15 nM.
